Source: ChEMBL document CHEMBL4316585, “On the role of synthesized hydroxylated chalcones as dual functional amyloid-β aggregation and ferroptosis inhibitors for potential treatment of Alzheimer's disease” (Eur J Med Chem, 2019)
Active and inactive are the calls of the source. The calls are words filed in the database; no cut-off is given here.

Key:
SH-SY5Y [1] = test: (§1) Neurotoxicity against human SH-SY5Y cells assessed as cell viability at 10 to 40 uM after 24 hrs […] relative to control; type: toxicity, cell-based; details: sh-sy5y, 24 h, 40 µM
SH-SY5Y [2] = test: Neuroprotective activity against amyloid beta (1 to 42)-induced neurodegeneration in human SH-SY5Y cells assessed as cell viability at 10 uM preincubated for 4 hrs followed by amyloid beta (1 to 42) addition and measured after 48 hrs by MTS assay (reference value: 60.4%); type: functional; details: for viability at 10 µM: read-out: Activity
[3] = target: Amyloid-beta precursor protein (Homo sapiens) (UniProt P05067); test: Inhibition of HFIP-pretreated amyloid beta (1 to 42 residues) (unknown origin) self aggregation at 25 uM after 7 days by ThT-based fluorometric method relative to control
Amyloid-beta precursor protein (Homo sapiens), sequence (P05067 whole entry, the tested form may be a part): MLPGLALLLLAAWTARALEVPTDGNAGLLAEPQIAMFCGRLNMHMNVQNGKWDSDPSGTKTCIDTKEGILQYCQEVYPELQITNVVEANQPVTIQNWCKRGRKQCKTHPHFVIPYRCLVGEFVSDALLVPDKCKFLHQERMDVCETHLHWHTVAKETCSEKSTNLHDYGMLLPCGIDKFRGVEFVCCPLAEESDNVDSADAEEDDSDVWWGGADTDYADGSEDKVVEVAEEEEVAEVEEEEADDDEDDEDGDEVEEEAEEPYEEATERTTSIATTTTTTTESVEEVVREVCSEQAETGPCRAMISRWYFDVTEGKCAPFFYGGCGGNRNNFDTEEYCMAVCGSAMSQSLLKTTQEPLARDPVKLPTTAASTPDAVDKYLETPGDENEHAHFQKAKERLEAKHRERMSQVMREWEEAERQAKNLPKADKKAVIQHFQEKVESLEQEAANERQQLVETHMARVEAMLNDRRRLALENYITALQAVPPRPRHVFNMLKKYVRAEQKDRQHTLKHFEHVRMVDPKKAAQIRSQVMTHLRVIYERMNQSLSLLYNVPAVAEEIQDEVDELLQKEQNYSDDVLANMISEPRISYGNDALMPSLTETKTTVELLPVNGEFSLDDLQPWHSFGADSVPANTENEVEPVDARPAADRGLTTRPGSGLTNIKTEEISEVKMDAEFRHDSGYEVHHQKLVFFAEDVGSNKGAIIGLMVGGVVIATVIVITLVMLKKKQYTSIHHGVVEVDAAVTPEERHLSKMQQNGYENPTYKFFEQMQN
Procedure, shortened: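 Aβ1-42 (25 μM) incubated with or without inhibitor (25 μM, 1:1) in 10 mM phosphate buffer pH 7.4 with 100 mM NaCl at 37 °C for 7 days. Inhibitor-only blanks included. Samples diluted in 50 mM glycine-NaOH pH 8.0 containing 5 μM ThT, fluorescence read at ex 440/em 485 nm. % inhibition = (1−IFi/IFc)×100 after background subtraction, triplicate.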

SH-SY5Y [4] = test: Neuroprotective activity against amyloid beta (1 to 42)-induced neurodegeneration in human SH-SY5Y cells assessed as cell viability at 0.5 uM preincubated for 4 hrs followed by amyloid beta (1 to 42) addition and measured after 48 hrs by MTS assay (reference value: 55.1%); type: functional; details: read-out: Activity
HEK293 [5] = test: Inhibition of erastin-induced ferroptosis in HEK293 cells preincubated for 4 hrs followed by erastin stimulation and measured at next day by MTS assay; type: functional, cell-based, Homo sapiens
Procedure, shortened: (§2)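 HEK-293 cells grown in DMEM with 10 % FBS, 1 % pen/strep and 1 mM sodium pyruvate, 37 °C, 5 % CO2. Seeded 5000/well for 24 h. Compounds at a range of concentrations added 4 h before ferroptosis induction with (1S,3R)-RSL3 (500 nM) or erastin (10 μM). MTS viability read 24 h after induction, normalized to vehicle. IC50 taken as the mean of ≥3 experiments.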

SH-SY5Y [6] = test: Neuroprotective activity against amyloid beta (1 to 42)-induced neurodegeneration in human SH-SY5Y cells assessed as cell viability at 1 uM preincubated for 4 hrs followed by amyloid beta (1 to 42) addition and measured after 48 hrs by MTS assay (reference value: 55.1%); type: functional; details: read-out: Activity
HEK293 [7] = test: Inhibition of (1S,3R)-RSL3-induced ferroptosis in HEK293 cells preincubated for 4 hrs followed by erastin stimulation and measured at next day by MTS assay; type: functional, cell-based, Homo sapiens; procedure, shortened: as §2
HEK293 [8] = test: Inhibition of (1S,3R)-RSL3-induced ferroptosis in HEK293 cells preincubated for 4 hrs followed by (1S,3R)-RSL3 stimulation and measured at next day by MTS assay; details: Homo sapiens
SH-SY5Y [9] = test: Inhibition of amyloid beta (1 to 42)-induced lipid peroxidation in human SH-SY5Y cells at 10 uM incubated for 48 hrs by BODIPY-C11'581/591 probe-based flow cytometric analysis; type: functional, cell-based
Procedure, shortened: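 SH-SY5Y seeded 2×10^4/well and adhered 24 h, then given compound with Aβ1-42 for 48 h. Stained with BODIPY-C11 581/591 (1 μM) for 30 min at 37 °C in the dark. Flow cytometry at ex 488, em 525±25 nm, 10,000 events. Untreated, DEM (1 mM) and Aβ-alone controls.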

SH-SY5Y [10] = test: Neuroprotective activity against amyloid beta (1 to 42)-induced neurodegeneration in human SH-SY5Y cells assessed as increase in cell viability at 1 uM preincubated for 4 hrs followed by amyloid beta (1 to 42) addition after 48 hrs by micrograph method; type: functional, cell-based
Procedure, shortened: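 SH-SY5Y cells pretreated with compound (1 μM), then exposed to Aβ1-42 (10 μM) for 48 h. Cell morphology and clumping assessed by light micrographs against vehicle and Aβ-alone cells.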

SH-SY5Y [11] = test: Inhibition of RSL3-induced lipid peroxidation in human SH-SY5Y cells at 10 uM incubated for 24 hrs by BODIPY-C11'581/591 probe-based flow cytometric analysis; type: functional, cell-based
Procedure, shortened: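 SH-SY5Y seeded 2×10^4/well and adhered 24 h, then given compound plus RSL3 (500 nM) for 24 h. Stained with BODIPY-C11 581/591 (1 μM) for 30 min at 37 °C in the dark. Flow cytometry at ex 488, em 525±25 nm, 10,000 events. Controls: untreated (negative), DEM 1 mM, and RSL3 alone.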

[12] = as §1; type: toxicity, cell-based; details: SH-SY5Y cells, read-out: Activity
[13] = Homo sapiens, HEK293, read-out: IC50

Row | Compound | Activity (SH-SY5Y [1]) | viability at 10 µM (SH-SY5Y [2]) [%] | inhibition [3] | viability at 0.5 µM (SH-SY5Y [4]) [%] | viability at 1 µM (SH-SY5Y [6]) [%] | other results
1 | COCOc1ccc(C(=O)/C=C/c2ccc(OC)cc2)c(O)c1OCOC | Non-Toxic | 72 to 84.9 | 16.4% | – | – | –
2 | COCOc1ccc(C(=O)/C=C/c2cccc(C)c2)c(O)c1OCOC | Non-Toxic | 72 to 84.9 | 16.4% | – | – | –
3 | COCOc1ccc(C(=O)/C=C/c2cccc(Cl)c2)c(O)c1OCOC | Non-Toxic | 72 to 84.9 | 16.4% | – | – | –
4 | COc1ccc(/C=C/C(=O)c2cccc(O)c2)cc1OC | Non-Toxic | – | inactive | – | – | –
5 | O=C(O[C@@H]1Cc2c(O)cc(O)cc2O[C@@H]1c1cc(O)c(O)c(O)c1)c1cc(O)c(O)c(O)c1 [EPIGALOCATECHIN GALLATE] | – | 92.5 | 52.9% | 60.1 | 63 | IC50 (HEK293 [5]; hek293): Not Active; IC50 (HEK293 [7]): Not Active
6 | Cc1cccc(/C=C/C(=O)c2ccc(O)c(O)c2O)c1 | Non-Toxic | 96.5 to 106 | 70.3 to 76.3% | 66.7 to 73.8 | 70.8 to 77.5 | IC50 (HEK293 [8]): 450 nM; IC50 (HEK293 [5]; [13]): 3.81 µM; inhibition (SH-SY5Y [9]): Active; Activity (SH-SY5Y [10]): Active
7 | Cc1cccc(/C=C/C(=O)c2cc(O)cc(O)c2)c1 | Non-Toxic | – | 27.2% | – | – | Activity (SH-SY5Y [2]): Active
8 | O=C(/C=C/c1cccc(Cl)c1)c1ccc(O)c(O)c1O | Non-Toxic | 96.5 to 106 | 70.3 to 76.3% | 66.7 to 73.8 | 70.8 to 77.5 | IC50 (HEK293 [8]): 860 nM; inhibition (SH-SY5Y [11]): Active; IC50 (HEK293 [5]; [13]): 3.15 µM; Activity (SH-SY5Y [10]): Active
9 | COc1cc(/C=C/C(=O)CC(=O)/C=C/c2ccc(O)c(OC)c2)ccc1O [CURCUMIN] | – | 76 | – | – | – | –
10 | COc1ccc(/C=C/C(=O)c2cc(O)cc(O)c2)cc1 | Non-Toxic | – | 19% | – | – | Activity (SH-SY5Y [2]): Active
11 | COc1ccc(/C=C/C(=O)c2ccc(O)c(O)c2O)cc1 | Non-Toxic | 96.5 to 106 | 70.3 to 76.3% | 66.7 to 73.8 | 70.8 to 77.5 | IC50 (HEK293 [8]): 1770 nM; inhibition (SH-SY5Y [11]): Active; IC50 (HEK293 [5]; [13]): 3.88 µM; Activity (SH-SY5Y [10]): Active
12 | Cc1cccc(/C=C/C(=O)c2cccc(O)c2)c1 | – | – | inactive | – | – | viability at 24 h, up to 40 µM [12]: 73.6 to 77.4%
